# Results from different studies.
# DRD3: D(3) dopamine receptor (DRD3, Homo sapiens, UniProt P35462)
# CASP3: Caspase-3 (CASP3, Homo sapiens, UniProt P42574)
# SLC6A3: Sodium-dependent dopamine transporter (SLC6A3, Homo sapiens, UniProt Q01959)
# PPARG: Peroxisome proliferator-activated receptor gamma (PPARG, Homo sapiens, UniProt P37231)
target,test,conditions,Ki,Structure (SMILES)
"Histone acetyltransferase type B catalytic subunit (Homo sapiens, UniProt O14929)","enzyme activity, inhibitor, radiometric",,74800 nM,CC(=O)N[C@@H](CCCCNC(=O)CSCCNC(=O)CCNC(=O)[C@H](O)C(C)(C)COP(=O)(O)OP(=O)(O)OC[C@H]1O[C@@H](n2cnc3c(N)ncnc32)[C@H](O)[C@@H]1OP(=O)(O)O)C(N)=O
DRD3,"ligand displacement, radioligand",,> 10000 nM,COc1cccc(CCC2=NCCN2CCc2ccccc2)c1
CASP3,"enzyme activity, inhibitor, fluorescence",,96400 nM,O=c1c(O)c(-c2ccc(O)c(O)c2)oc2cc(O)cc(O)c12
SLC6A3,"cell-free assay, radioligand",,> 10000 nM,CCCCN1CCC(COC(=O)c2ccc(N)c(OCF)c2)CC1
DRD3,"ligand displacement, radioligand",,389 nM,COc1ccc2c(c1)C(=O)N(CCCN1CCN(c3ccccc3OC)CC1)C2
DRD3,"ligand displacement, radioligand",cell membranes,427 nM,CN(CCCCNC(=O)c1ccc2scnc2c1)[C@@H]1Cc2cccc3[nH]c(=O)n(c23)C1
"Tyrosine-protein phosphatase non-receptor type 22 (PTPN22, Homo sapiens, UniProt Q9Y2R2)","enzyme activity, inhibitor, fluorescence",,1100 nM,O=C1CSC(=S)N1NC(=S)SSC(=S)NN1C(=O)CSC1=S
"Carbonic anhydrase 12 (CA12, Homo sapiens, UniProt O43570)","enzyme activity, inhibitor, stopped-flow",,344 nM,NS(=O)(=O)c1ccc(-n2nccc2-c2ccc(N3CCOCC3)cc2)cc1
"DNA repair nuclease/redox regulator APEX1 (APEX1, Homo sapiens, UniProt P27695)","enzyme activity, inhibitor",,37000 nM,O=C(/C=C(/Nc1ccccc1)C(=O)c1ccccc1)c1ccccc1
DRD3,"ligand displacement, radioligand",cell membranes,14400 nM,CC1Cc2ccccc2N1C(=O)c1nc2ccccc2s1 (stereo not shown)
PPARG,"ligand displacement, TR-FRET",,103 nM,CN(CCOc1ccc(CC2SC(=O)N(CC(=O)OC(C)(C)C)C2=O)cc1)c1ccccn1 (stereo not shown)
DRD3,"ligand displacement, radioligand",cell membranes,403 nM,CN(CCCCNC(=O)c1nc2ccccc2s1)[C@@H]1Cc2cccc3[nH]c(=O)n(c23)C1
"Prostaglandin F2-alpha receptor (PTGFR, Homo sapiens, UniProt P43088)",cell-free assay,,8980 nM,CCCC[C@H](NC(=O)[C@H](C)c1c(C)[nH]c2ccc(O)cc12)c1ncc(-c2cc3ccccc3nc2OC)[nH]1
DRD3,"ligand displacement, radioligand",cell membranes,139 nM,CC1Cc2ccccc2N1C(=O)NCCCCN(C)[C@@H]1Cc2cccc3[nH]c(=O)n(c23)C1 (mixture of isomers)
SLC6A3,"ligand displacement, radioligand",,2100 nM,CNc1nc2cc(OCCCCN3CCC(c4cccc(Cl)c4Cl)CC3)ccc2s1
CASP3,"enzyme activity, inhibitor, fluorescence",,194000 nM,O=c1c(O)c(-c2ccc(O)cc2)oc2cc(O)cc(O)c12
SLC6A3,"ligand displacement, radioligand",,2500 nM,CC(C)c1nc2cc(OCCCCN3CCN(c4cccc5c4OCCO5)CC3)ccc2s1
PPARG,"cell-free assay, TR-FRET",,3200 nM,CC1(C)C=Cc2c(cc3oc(-c4ccccc4)c(O)c(=O)c3c2O)O1
"Beta-secretase 2 (BACE2, Homo sapiens, UniProt Q9Y5Z0)","enzyme activity, inhibitor",,46 nM,CSC[C@H](NC(=O)C1=NO[C@@H]2OCC[C@H]12)C(=O)N[C@@H](CC(C)C)[C@@H](O)C[C@@H](C)C(=O)N[C@H](C(=O)NCC(C)C)C(C)C
